# Experimental data: ChEMBL document CHEMBL2390844, “Evaluation of bioactivities of chlorokojic acid derivatives against dermatophytes couplet with cytotoxicity” (Bioorg Med Chem Lett, 2013)
# What was measured:
# Epidermophyton floccosum [1] = experiment: Antidermatophytic activity against Epidermophyton floccosum isolate after 7 days by broth microdilution method; format: functional; settings: 168 h
# Method in brief: (§1)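 Broth microdilution per CLSI in RPMI 1640 with L-glutamine, no bicarbonate, buffered to pH 7.0 with 0.165 M MOPS, filter-sterilized. Test dilution series 128-0.0625 μg mL⁻¹; sterility and growth (inoculum) controls on each plate. Wells inoculated, incubated 28°C for 7 days, read visually with an inverted mirror; MIC recorded. Triplicate.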
# [2] = Antidermatophytic activity against Trichophyton mentagrophytes var. erinacei isolate after 7 days by broth microdilution method; format: functional; settings: Arthroderma benhamiae; method in brief: as §1
# Nannizzia gypsea [3] = experiment: Antidermatophytic activity against Microsporum gypseum NCPF 580 after 7 days by broth microdilution method; format: functional; settings: NCPF 580, 168 h; method in brief: as §1
# Epidermophyton floccosum [4] = experiment: Antidermatophytic activity against Epidermophyton floccosum RSKK 3027 after 7 days by broth microdilution method; format: functional; settings: RSKK 3027, 168 h; method in brief: as §1
# Nannizzia gypsea [5] = experiment: Antidermatophytic activity against Microsporum gypseum isolate after 7 days by broth microdilution method; format: functional; settings: 168 h; method in brief: as §1
# [6] = Antidermatophytic activity against Trichophyton mentagrophytes var. erinacei NCPF 375 after 7 days by broth microdilution method; format: functional; settings: Arthroderma benhamiae; method in brief: as §1
# [7] = Cytotoxicity against human MRC5 cells; format: cell-based; settings: read-out: MNCC
# Method in brief: (§2)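 Maximum non-toxic concentration (MNTC) determined in HeLa and MRC-5 cells by a previously described method, based on cellular morphological alteration.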
# [8] = Cytotoxicity against human HeLa cells; format: cell-based; settings: read-out: MNCC; method in brief: as §2
SMILES,MIC (Epidermophyton floccosum [1]),MIC [2],MIC (Nannizzia gypsea [3]),MIC (Epidermophyton floccosum [4]),MIC (Nannizzia gypsea [5]),MIC [6],MNTC [7],MNTC [8]
N#CC1(c2ccccc2)CCN(Cc2oc(CCl)cc(=O)c2O)CC1,32 mg/L,32 mg/L,16 mg/L,16 mg/L,32 mg/L,16 mg/L,≥ 256 µg/mL,≥ 256 µg/mL
O=c1cc(CCl)oc(CN2CCN(Cc3cc(F)ccc3F)CC2)c1O,8 mg/L,8 mg/L,4 mg/L,4 mg/L,8 mg/L,4 mg/L,≥ 256 µg/mL,≥ 256 µg/mL
Cc1cccc(N2CCN(Cc3oc(CCl)cc(=O)c3O)CC2)c1C,16 mg/L,8 mg/L,8 mg/L,8 mg/L,16 mg/L,4 mg/L,≥ 256 µg/mL,≥ 256 µg/mL
O=C(C1CCCCC1)N1CCN(Cc2oc(CCl)cc(=O)c2O)CC1,32 mg/L,16 mg/L,16 mg/L,16 mg/L,32 mg/L,8 mg/L,≥ 128 µg/mL,≥ 128 µg/mL
O=c1cc(CCl)oc(CN2CCN(Cc3ccccc3)CC2)c1O,32 mg/L,32 mg/L,16 mg/L,16 mg/L,32 mg/L,16 mg/L,≥ 512 µg/mL,≥ 512 µg/mL
O=c1cc(CCl)oc(CN2CCN(C3CCCCC3)CC2)c1O,32 mg/L,16 mg/L,16 mg/L,16 mg/L,32 mg/L,16 mg/L,≥ 512 µg/mL,≥ 512 µg/mL
CC(=O)c1ccc(N2CCN(Cc3oc(CCl)cc(=O)c3O)CC2)cc1,16 mg/L,16 mg/L,16 mg/L,16 mg/L,16 mg/L,16 mg/L,≥ 512 µg/mL,≥ 512 µg/mL
O=c1cc(CCl)oc(CN2CCN(c3ccc(C(F)(F)F)cc3)CC2)c1O,64 mg/L,64 mg/L,32 mg/L,32 mg/L,64 mg/L,32 mg/L,≥ 128 µg/mL,
O=c1cc(CCl)oc(CN2CC=C(c3ccc(Cl)cc3)CC2)c1O,8 mg/L,8 mg/L,8 mg/L,8 mg/L,8 mg/L,8 mg/L,≥ 256 µg/mL,≥ 256 µg/mL
CCC(C)n1ncn(-c2ccc(N3CCN(c4ccc(OCC5COC(Cn6cncn6)(c6ccc(Cl)cc6Cl)O5)cc4)CC3)cc2)c1=O (stereo not drawn) [ITRACONAZOLE],0.25 mg/L,0.5 mg/L,0.125 mg/L,0.125 mg/L,0.25 mg/L,0.25 mg/L,,
COC1=CC(=O)C[C@@H](C)[C@]12Oc1c(Cl)c(OC)cc(OC)c1C2=O [GRISEOFULVIN],1 mg/L,1 mg/L,0.5 mg/L,0.5 mg/L,1 mg/L,0.5 mg/L,,
O=c1cc(CCl)oc(CN2CCN(c3ccc([N+](=O)[O-])cc3)CC2)c1O,32 mg/L,32 mg/L,16 mg/L,16 mg/L,32 mg/L,16 mg/L,≥ 512 µg/mL,≥ 512 µg/mL
O=c1cc(CCl)oc(CN2CC=C(c3ccccc3)CC2)c1O,16 mg/L,16 mg/L,8 mg/L,8 mg/L,16 mg/L,8 mg/L,≥ 256 µg/mL,≥ 256 µg/mL
O=c1cc(CCl)oc(CN2CC=C(c3ccc(F)cc3)CC2)c1O,16 mg/L,16 mg/L,16 mg/L,16 mg/L,16 mg/L,16 mg/L,≥ 256 µg/mL,≥ 256 µg/mL
O=c1cc(CCl)oc(CN2CCN(c3ccc(F)cc3)CC2)c1O,16 mg/L,8 mg/L,8 mg/L,8 mg/L,16 mg/L,8 mg/L,≥ 128 µg/mL,
CN(C/C=C/C#CC(C)(C)C)Cc1cccc2ccccc12 [TERBINAFINE],0.5 mg/L,0.25 mg/L,0.25 mg/L,0.25 mg/L,0.5 mg/L,0.125 mg/L,,
O=c1cc(CCl)oc(CN2CCN(CC3CCCCC3)CC2)c1O,8 mg/L,8 mg/L,4 mg/L,4 mg/L,8 mg/L,4 mg/L,≥ 512 µg/mL,≥ 256 µg/mL
O=c1cc(CCl)oc(CN2CCN(c3ccccc3F)CC2)c1O,32 mg/L,16 mg/L,8 mg/L,16 mg/L,16 mg/L,8 mg/L,≥ 128 µg/mL,
O=c1cc(CCl)occ1O,16 mg/L,8 mg/L,2 mg/L,8 mg/L,4 mg/L,4 mg/L,≥ 256 µg/mL,≥ 256 µg/mL
Cc1ccccc1N1CCN(Cc2oc(CCl)cc(=O)c2O)CC1,32 mg/L,16 mg/L,16 mg/L,16 mg/L,32 mg/L,8 mg/L,≥ 128 µg/mL,≥ 128 µg/mL
O=c1cc(CCl)oc(CN2CCN(c3ccccc3)CC2)c1O,8 mg/L,16 mg/L,8 mg/L,4 mg/L,8 mg/L,8 mg/L,≥ 256 µg/mL,≥ 256 µg/mL
Cc1cccc(CN2CCN(Cc3oc(CCl)cc(=O)c3O)CC2)c1,32 mg/L,16 mg/L,16 mg/L,16 mg/L,32 mg/L,16 mg/L,≥ 512 µg/mL,≥ 512 µg/mL
O=c1cc(CCl)oc(CN2CCN(Cc3ccc(Cl)cc3)CC2)c1O,8 mg/L,8 mg/L,4 mg/L,4 mg/L,8 mg/L,4 mg/L,≥ 128 µg/mL,≥ 128 µg/mL
O=C(OCc1ccccc1)N1CCN(Cc2oc(CCl)cc(=O)c2O)CC1,8 mg/L,8 mg/L,4 mg/L,4 mg/L,8 mg/L,4 mg/L,≥ 128 µg/mL,≥ 256 µg/mL
Cc1ccccc1CN1CCN(Cc2oc(CCl)cc(=O)c2O)CC1,32 mg/L,32 mg/L,16 mg/L,16 mg/L,32 mg/L,16 mg/L,≥ 512 µg/mL,≥ 512 µg/mL
Cc1ccc(N2CCN(Cc3oc(CCl)cc(=O)c3O)CC2)cc1,8 mg/L,8 mg/L,4 mg/L,4 mg/L,8 mg/L,4 mg/L,≥ 64 µg/mL,≥ 64 µg/mL
O=c1cc(CCl)oc(CN2CCN(Cc3c(Cl)cccc3Cl)CC2)c1O,8 mg/L,8 mg/L,4 mg/L,4 mg/L,8 mg/L,4 mg/L,≥ 512 µg/mL,≥ 256 µg/mL
O=c1cc(CCl)oc(CN2CCN(Cc3cccc(C(F)(F)F)c3)CC2)c1O,8 mg/L,8 mg/L,4 mg/L,4 mg/L,8 mg/L,4 mg/L,≥ 512 µg/mL,≥ 512 µg/mL
O=c1cc(CCl)oc(CN2CCN(Cc3ccc(C(F)(F)F)cc3)CC2)c1O,8 mg/L,8 mg/L,4 mg/L,4 mg/L,8 mg/L,4 mg/L,≥ 512 µg/mL,≥ 512 µg/mL
